These results are taken from article PMC4238785 (British Journal of Clinical Pharmacology, 2014).

Series [1] is classed as in vivo, human. The conditions noted are these: for Tmax / Vd/F: male, human, plasma, po. The essentials:
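Healthy subjects received a single oral 20 mg test-compound dose with 240 ml water after an overnight fast, continued to 4 h. Period 2, after a 5−7 day washout: CYP3A4 inhibitor 400 mg orally once daily for 7 days, co-dosed on day 5. Plasma was sampled predose–72 h, acidified (citrate, pH 1.5) and run by chiral LC-MS. Ratios: ANOVA (log values, period and subject effects), least-square geometric means, 90% CI.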

A further series concerns OATP1B1. The settings on record: in vitro studies, no reference given; cited from earlier work.
For series [2] the following is noted: cited from earlier work.
For series [3] the following is noted: acidic conditions; no reference given; cited from earlier work.
Another series concerns OATP1B3. The settings on record: in vitro studies, no reference given; cited from earlier work.
Series [4] is classed as in vivo, human. The essentials:
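Healthy subjects fasted overnight and received a single oral 30 mg test-compound dose in each of three periods. After a 4-day washout, it was followed 5 min later by 600 mg i.v. inducer over 30 min. Then 600 mg oral inducer daily on days 7–21, co-dosed on day 20. Plasma (predose–48 h) was citric-acid stabilised, extracted with MTBE and run by achiral LC-MS. Ratios: ANOVA of log values, geometric-mean 90% CI.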

A further series relates to CYP2A6. The settings on record: [14C]-apremilast, in vitro; cited from earlier work.
Another series deals with CYP3A4. The settings on record: [14C]-apremilast, in vitro; cited from earlier work.
Another series relates to CYP1A2. The settings on record: [14C]-apremilast, in vitro; cited from earlier work.
Another series has as its system MDR1. The settings on record: in vitro studies, no reference given; cited from earlier work.
For series [5] the following is noted: midazolam with rifampicin; cited from earlier work.
The mark [6] stands for this setting: apremilast 20 mg with ketoconazole 400 mg once daily vs alone.
Where [7] appears, read: apremilast given with ketoconazole vs alone.
The mark [8] stands for this setting: with ketoconazole vs apremilast 20 mg alone, least-square geometric means.
[9] abbreviates: multiple oral doses of rifampicin vs apremilast alone.
The mark [10] stands for this setting: with i.v. rifampicin vs apremilast 30 mg alone, least-square geometric means.

Where two headings read alike, the source gives them in different places.

As for `CCOc1cc(C(CS(C)(=O)=O)N2C(=O)c3cccc(N)c3C2=O)ccc1OC` (stereo not drawn) [CC-10055], in series [1] (KETO study), the concentrations in urine result was “no detectable concentrations” and the “overall metabolite to parent ratios in plasma” value was at most 5%.

On to `CCOc1cc([C@@H](CS(C)(=O)=O)N2C(=O)c3cccc(NC(C)=O)c3C2=O)ccc1OC` [apremilast], for which the transporter substrate entry with OATP1B1 is on record as “not a substrate”; in the series on OATP1B3 it was “not a substrate”; in the series with MDR1, “is a MDR1 substrate”. In series [2], the “dose excreted unchanged in urine” value is reported as 3%. The stability result in series [3] is listed as “stable”. Further, the “fraction of apremilast excreted unchanged in the urine” value in [1] (KETO study, overall) is given as under 5%. Moreover, the CL/F in series [1] (apremilast 20 mg single oral dose alone, n = 18, arithmetic mean (SD)) is recorded as 10.2 (3.5) l h^−1; in [4] (apremilast 30 mg single oral dose alone, n = 21, arithmetic mean (SD)) it was 10.0 (3.02) l h^−1. Also, in series [1] (setting [6]), the “increase of AUC(0,∞) by ketoconazole” value is “≈ 36%”. For the same molecule, the “increase of Cmax by ketoconazole” value in series [1] (setting [6]) came out at 5%. Further, in series [1] (setting [7]), the “change in renal clearance” value is “no meaningful change”. Besides, the “increase in the percentage of urinary excretion” value in [1] (setting [7]) was “approximately 36%”. For the same molecule, the Tmax was 4 h in series [1]; 2.5 h in series [1] (20 mg); 2.0 (0.5–5.0) h in [4] (apremilast 30 mg single oral dose alone, n = 21, median (range)); 1.25 h in series [4] (both, human, plasma, oral); 1 h in series [4] (both, human, plasma, po); 2 h in series [4] (both, human, plasma, po, 30 mg). The Vd/F in series [1] is 84 L; in [1] (20 mg), 111 L; in [4] (both, human, plasma, oral), 115 L; in series [4] (both, human, plasma, po), 342 L; in series [4] (both, human, plasma, po, 30 mg), 119 L. Besides, the “AUC(0,∞) Ratio (90% CI)” value in series [1] (setting [8]) was 136.4 (126.2, 147.5) %; in [4] (setting [10]) it was 95.71 (88.0, 104.1) %. Moreover, the “CL/F Ratio (90% CI)” value in series [1] (setting [8]) is given as 73.3 (67.8, 79.2) %. In addition, the “Cmax Ratio (90% CI)” value in series [1] (setting [8]) is listed as 104.9 (92.2, 119.3) %; in series [4] (setting [10]) it was 113.1 (103.2, 123.9) %. Moreover, the “Vz/F Ratio (90% CI)” value in series [1] (setting [8]) is 77.5 (69.8, 86.1) %. For the same molecule, in series [1] (setting [8]), the “t1/2 Ratio (90% CI)” value is reported as 106.5 (100.3, 112.7) %. In addition, the “increase in Cmax” value in series [4] (after i.v. rifampicin vs apremilast alone) is recorded as 13%. For the same molecule, the half-life in [4] (both, human, plasma, po) was 6.31 h; in series [4] (both, human, plasma, po, 30 mg) it was 8.2 h. For the same molecule, in [4] (setting [9]), the “decrease of Cmax” value is recorded as “approximately 43%”. Further, in [4] (setting [9]), the “decrease of mean AUC(0,∞)” value was “≈ 72%”. The “increase of apremilast clearance” value in series [4] (setting [9]) was “≈ 3.6 fold”. The “rate of metabolism by CYP isoform” value with CYP2A6 is “lower rates of metabolism”; in the series on CYP3A4, “high rate”; with CYP1A2, “lower rates of metabolism”.

Consider `Cc1ncc2n1-c1ccc(Cl)cc1C(c1ccccc1F)=NC2` [midazolam], for which the “exposure relative to administration alone” value in [5] was 4%.
